# Test system: CCRF-CEM
# Assay: Growth inhibition of human CCRF-CEM cells assessed as cell growth at 10 uM incubated for 48 hrs by sulforhodamine B assay relative to control
# Format: functional
# Conditions: read-out: Activity
# Outline: (§1)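 NCI Developmental Therapeutics Program NCI60 panel. Compounds that were active in the 10 µM one-dose screen went on to dose–response testing. Growth at each concentration is expressed relative to untreated control (100%). GI50 (concentration giving 50% of maximal inhibition of proliferation) and TGI (concentration giving total growth inhibition) were derived from the curves.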
row,SMILES,growth at 10 µM
1,CCc1cccc(C)c1NC(=O)c1sc2nc3c(cc2c1N)C(=O)CCC3,1%

# Test system: HL-60(TB)
# Assay: Growth inhibition of human HL-60(TB) cells assessed as cell growth at 10 uM incubated for 48 hrs by sulforhodamine B assay relative to control
# Format: functional
# Conditions: read-out: Activity
# Outline: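 Screened by the NCI Developmental Therapeutics Program on its panel of 60 human tumour cell lines. Compounds were first tested at a single 10 µM dose, and compounds active there went to dose-response curves. Growth is expressed relative to untreated control (100%). GI50 (50% of maximal proliferation inhibition) and TGI (total growth inhibition) were derived from the dose-response data.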
row,SMILES,growth at 10 µM
1,CCc1cccc(C)c1NC(=O)c1sc2nc3c(cc2c1N)C(=O)CCC3,-30%

# Test system: MOLT-4
# Assay: Growth inhibition of human MOLT-4 cells assessed as cell growth at 10 uM incubated for 48 hrs by sulforhodamine B assay relative to control
# Format: functional
# Conditions: read-out: Activity
# Outline: (§2)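 Submitted to the NCI Developmental Therapeutics Program for the NCI60 human tumour cell line panel. First screen at a single 10 µM concentration. Read-out is growth relative to untreated control cells set at 100%.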
row,SMILES,growth at 10 µM
1,CCc1cccc(C)c1NC(=O)c1sc2nc3c(cc2c1N)C(=O)CCC3,17.9%

# Test system: A549
# Assay: Growth inhibition of human A549/ATCC cells assessed as cell growth at 10 uM incubated for 48 hrs by sulforhodamine B assay relative to control
# Format: functional
# Conditions: read-out: Activity
# Outline: as §1
row,SMILES,growth at 10 µM
1,CCc1cccc(C)c1NC(=O)c1sc2nc3c(cc2c1N)C(=O)CCC3,22.9%

# Test system: HOP-62
# Assay: Growth inhibition of human HOP-62 cells assessed as cell growth at 10 uM incubated for 48 hrs by sulforhodamine B assay relative to control
# Format: functional
# Conditions: read-out: Activity
# Outline: as §2
row,SMILES,growth at 10 µM
1,CCc1cccc(C)c1NC(=O)c1sc2nc3c(cc2c1N)C(=O)CCC3,23.3%

# Test system: HOP-92
# Assay: Growth inhibition of human HOP-92 cells assessed as cell growth at 10 uM incubated for 48 hrs by sulforhodamine B assay relative to control
# Format: functional
# Conditions: read-out: Activity
# Outline: as §2
row,SMILES,growth at 10 µM
1,CCc1cccc(C)c1NC(=O)c1sc2nc3c(cc2c1N)C(=O)CCC3,30%

# Test system: NCI-H226
# Assay: Growth inhibition of human NCI-H226 cells assessed as cell growth at 10 uM incubated for 48 hrs by sulforhodamine B assay relative to control
# Format: functional
# Conditions: read-out: Activity
# Outline: as §2
row,SMILES,growth at 10 µM
1,CCc1cccc(C)c1NC(=O)c1sc2nc3c(cc2c1N)C(=O)CCC3,49%

# Test system: NCI-H322M
# Assay: Growth inhibition of human NCI-H322M cells assessed as cell growth at 10 uM incubated for 48 hrs by sulforhodamine B assay relative to control
# Format: functional
# Conditions: read-out: Activity
# Outline: as §2
row,SMILES,growth at 10 µM
1,CCc1cccc(C)c1NC(=O)c1sc2nc3c(cc2c1N)C(=O)CCC3,32%

# Test system: NCI-H460
# Assay: Growth inhibition of human NCI-H460 cells assessed as cell growth at 10 uM incubated for 48 hrs by sulforhodamine B assay relative to control
# Format: functional
# Conditions: read-out: Activity
# Outline: as §2
row,SMILES,growth at 10 µM
1,CCc1cccc(C)c1NC(=O)c1sc2nc3c(cc2c1N)C(=O)CCC3,4%

# Test system: HCT-116
# Assay: Growth inhibition of human HCT-116 cells assessed as cell growth at 10 uM incubated for 48 hrs by sulforhodamine B assay relative to control
# Format: functional
# Conditions: read-out: Activity
# Outline: as §2
row,SMILES,growth at 10 µM
1,CCc1cccc(C)c1NC(=O)c1sc2nc3c(cc2c1N)C(=O)CCC3,17%

# Test system: HCT-15
# Assay: Growth inhibition of human HCT-15 cells assessed as cell growth at 10 uM incubated for 48 hrs by sulforhodamine B assay relative to control
# Format: functional
# Conditions: read-out: Activity
# Outline: as §2
row,SMILES,growth at 10 µM
1,CCc1cccc(C)c1NC(=O)c1sc2nc3c(cc2c1N)C(=O)CCC3,16%

# Test system: KM12
# Assay: Growth inhibition of human KM12 cells assessed as cell growth at 10 uM incubated for 48 hrs by sulforhodamine B assay relative to control
# Format: functional
# Conditions: read-out: Activity
# Outline: as §2
row,SMILES,growth at 10 µM
1,CCc1cccc(C)c1NC(=O)c1sc2nc3c(cc2c1N)C(=O)CCC3,14%

# Test system: SF-295
# Assay: Growth inhibition of human SF-295 cells assessed as cell growth at 10 uM incubated for 48 hrs by sulforhodamine B assay relative to control
# Format: functional
# Conditions: read-out: Activity
# Outline: (§3)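 Run by the NCI Developmental Therapeutics Program as part of its 60-line human tumour panel. Each compound tested at a single 10 µM dose. Growth expressed as % relative to untreated control cells (100%).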
row,SMILES,growth at 10 µM
1,CCc1cccc(C)c1NC(=O)c1sc2nc3c(cc2c1N)C(=O)CCC3,2%

# Test system: SF-539
# Assay: Growth inhibition of human SF-539 cells assessed as cell growth at 10 uM incubated for 48 hrs by sulforhodamine B assay relative to control
# Format: functional
# Conditions: read-out: Activity
# Outline: as §3
row,SMILES,growth at 10 µM
1,CCc1cccc(C)c1NC(=O)c1sc2nc3c(cc2c1N)C(=O)CCC3,-27%

# Test system: SNB-75
# Assay: Growth inhibition of human SNB-75 cells assessed as cell growth at 10 uM incubated for 48 hrs by sulforhodamine B assay relative to control
# Format: functional
# Conditions: read-out: Activity
# Outline: as §3
row,SMILES,growth at 10 µM
1,CCc1cccc(C)c1NC(=O)c1sc2nc3c(cc2c1N)C(=O)CCC3,-2.83%

# Test system: U-251
# Assay: Growth inhibition of human U-251 cells assessed as cell growth at 10 uM incubated for 48 hrs by sulforhodamine B assay relative to control
# Format: functional
# Conditions: read-out: Activity
# Outline: as §3
row,SMILES,growth at 10 µM
1,CCc1cccc(C)c1NC(=O)c1sc2nc3c(cc2c1N)C(=O)CCC3,2.81%

# Test system: Malme-3M
# Assay: Growth inhibition of human Malme-3M cells assessed as cell growth at 10 uM incubated for 48 hrs by sulforhodamine B assay relative to control
# Format: functional
# Conditions: read-out: Activity
# Outline: as §2
row,SMILES,growth at 10 µM
1,CCc1cccc(C)c1NC(=O)c1sc2nc3c(cc2c1N)C(=O)CCC3,48%

# Test system: M14
# Assay: Growth inhibition of human M14 cells assessed as cell growth at 10 uM incubated for 48 hrs by sulforhodamine B assay relative to control
# Format: functional
# Conditions: read-out: Activity
# Outline: as §2
row,SMILES,growth at 10 µM
1,CCc1cccc(C)c1NC(=O)c1sc2nc3c(cc2c1N)C(=O)CCC3,7%

# Test system: MDA-MB-435
# Assay: Growth inhibition of human MDA-MB-435 cells assessed as cell growth at 10 uM incubated for 48 hrs by sulforhodamine B assay relative to control
# Format: functional
# Conditions: read-out: Activity
# Outline: as §2
row,SMILES,growth at 10 µM
1,CCc1cccc(C)c1NC(=O)c1sc2nc3c(cc2c1N)C(=O)CCC3,-36%

# Test system: SK-MEL-28
# Assay: Growth inhibition of human SK-MEL-28 cells assessed as cell growth at 10 uM incubated for 48 hrs by sulforhodamine B assay relative to control
# Format: functional
# Conditions: read-out: Activity
# Outline: as §3
row,SMILES,growth at 10 µM
1,CCc1cccc(C)c1NC(=O)c1sc2nc3c(cc2c1N)C(=O)CCC3,39%

# Test system: SK-MEL-5
# Assay: Growth inhibition of human SK-MEL-5 cells assessed as cell growth at 10 uM incubated for 48 hrs by sulforhodamine B assay relative to control
# Format: functional
# Conditions: read-out: Activity
# Outline: as §3
row,SMILES,growth at 10 µM
1,CCc1cccc(C)c1NC(=O)c1sc2nc3c(cc2c1N)C(=O)CCC3,-10%

# Test system: UACC-257
# Assay: Growth inhibition of human UACC-257 cells assessed as cell growth at 10 uM incubated for 48 hrs by sulforhodamine B assay relative to control
# Format: functional
# Conditions: read-out: Activity
# Outline: as §3
row,SMILES,growth at 10 µM
1,CCc1cccc(C)c1NC(=O)c1sc2nc3c(cc2c1N)C(=O)CCC3,49%

# Test system: UACC-62
# Assay: Growth inhibition of human UACC-62 cells assessed as cell growth at 10 uM incubated for 48 hrs by sulforhodamine B assay relative to control
# Format: functional
# Conditions: read-out: Activity
# Outline: as §3
row,SMILES,growth at 10 µM
1,CCc1cccc(C)c1NC(=O)c1sc2nc3c(cc2c1N)C(=O)CCC3,29%

# Test system: IGROV-1
# Assay: Growth inhibition of human IGROV-1 cells assessed as cell growth at 10 uM incubated for 48 hrs by sulforhodamine B assay relative to control
# Format: functional
# Conditions: read-out: Activity
# Outline: as §2
row,SMILES,growth at 10 µM
1,CCc1cccc(C)c1NC(=O)c1sc2nc3c(cc2c1N)C(=O)CCC3,30%

# Test system: OVCAR-3
# Assay: Growth inhibition of human OVCAR-3 cells assessed as cell growth at 10 uM incubated for 48 hrs by sulforhodamine B assay relative to control
# Format: functional
# Conditions: read-out: Activity
# Outline: as §3
row,SMILES,growth at 10 µM
1,CCc1cccc(C)c1NC(=O)c1sc2nc3c(cc2c1N)C(=O)CCC3,-26%

# Test system: OVCAR-5
# Assay: Growth inhibition of human OVCAR-5 cells assessed as cell growth at 10 uM incubated for 48 hrs by sulforhodamine B assay relative to control
# Format: functional
# Conditions: read-out: Activity
# Outline: as §3
row,SMILES,growth at 10 µM
1,CCc1cccc(C)c1NC(=O)c1sc2nc3c(cc2c1N)C(=O)CCC3,28%

# Test system: NCI/ADR-RES
# Assay: Growth inhibition of human NCI/ADR-RES cells assessed as cell growth at 10 uM incubated for 48 hrs by sulforhodamine B assay relative to control
# Format: functional
# Conditions: read-out: Activity
# Outline: as §2
row,SMILES,growth at 10 µM
1,CCc1cccc(C)c1NC(=O)c1sc2nc3c(cc2c1N)C(=O)CCC3,-3%

# Test system: A498
# Assay: Growth inhibition of human A498 cells assessed as cell growth at 10 uM incubated for 48 hrs by sulforhodamine B assay relative to control
# Format: functional
# Conditions: read-out: Activity
# Outline: as §1
row,SMILES,growth at 10 µM
1,CCc1cccc(C)c1NC(=O)c1sc2nc3c(cc2c1N)C(=O)CCC3,-13%

# Test system: RXF 393
# Assay: Growth inhibition of human RXF 393 cells assessed as cell growth at 10 uM incubated for 48 hrs by sulforhodamine B assay relative to control
# Format: functional
# Conditions: read-out: Activity
# Outline: as §3
row,SMILES,growth at 10 µM
1,CCc1cccc(C)c1NC(=O)c1sc2nc3c(cc2c1N)C(=O)CCC3,4%

# Test system: SN12C
# Assay: Growth inhibition of human SN12C cells assessed as cell growth at 10 uM incubated for 48 hrs by sulforhodamine B assay relative to control
# Format: functional
# Conditions: read-out: Activity
# Outline: as §3
row,SMILES,growth at 10 µM
1,CCc1cccc(C)c1NC(=O)c1sc2nc3c(cc2c1N)C(=O)CCC3,30%

# Test system: UO-31
# Assay: Growth inhibition of human UO-31 cells assessed as cell growth at 10 uM incubated for 48 hrs by sulforhodamine B assay relative to control
# Format: functional
# Conditions: read-out: Activity
# Outline: as §3
row,SMILES,growth at 10 µM
1,CCc1cccc(C)c1NC(=O)c1sc2nc3c(cc2c1N)C(=O)CCC3,29%

# Test system: PC-3
# Assay: Growth inhibition of human PC-3 cells assessed as cell growth at 10 uM incubated for 48 hrs by sulforhodamine B assay relative to control
# Format: functional
# Conditions: read-out: Activity
# Outline: as §3
row,SMILES,growth at 10 µM
1,CCc1cccc(C)c1NC(=O)c1sc2nc3c(cc2c1N)C(=O)CCC3,23.3%

# Test system: Hs-578T
# Assay: Growth inhibition of human Hs-578T cells assessed as cell growth at 10 uM incubated for 48 hrs by sulforhodamine B assay relative to control
# Format: functional
# Conditions: read-out: Activity
# Outline: as §2
row,SMILES,growth at 10 µM
1,CCc1cccc(C)c1NC(=O)c1sc2nc3c(cc2c1N)C(=O)CCC3,24.8%

# Test system: MDA-MB-468
# Assay: Growth inhibition of human MDA-MB-468 cells assessed as cell growth at 10 uM incubated for 48 hrs by sulforhodamine B assay relative to control
# Format: functional
# Conditions: read-out: Activity
# Outline: as §2
row,SMILES,growth at 10 µM
1,CCc1cccc(C)c1NC(=O)c1sc2nc3c(cc2c1N)C(=O)CCC3,9%

# — ChEMBL document CHEMBL4715736, “Identification of anticancer agents based on the thieno[2,3-b]pyridine and 1H-pyrazole molecular scaffolds” (2016)
